{
  "source": "ChEMBL document CHEMBL4257496",
  "about": "“Discovery and biological evaluation of N5-substituted 6,7-dioxo-6,7-dihydropteridine derivatives as potent Bruton's tyrosine kinase inhibitors” (Medchemcomm, 2018)",
  "key": {"[1]": {"tested_on": "Ramos", "experiment": "Antiproliferative activity against human Ramos cells after 72 hrs by MTT assay", "type": "functional, cell-based", "procedure,_shortened": "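Ramos Burkitt's lymphoma cells (RPMI-1640 with 10% FBS, 37 °C, 5% CO2) were seeded and grown 2 h, then exposed to a range of concentrations in PBS, each in triplicate, for 72 h. MTT was added for 4 h at 37 °C, followed by SDS lysis buffer, and absorbance was read at 570 nm. Inhibition rate = [1 – (A treated/A control)] × 100%. Values are means ± SD of at least two independent determinations.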"}, "[2]": {"target": "T1, Tyrosine-protein kinase BTK (Homo sapiens, UniProt Q06187)", "T1 sequence (Q06187 whole entry)": "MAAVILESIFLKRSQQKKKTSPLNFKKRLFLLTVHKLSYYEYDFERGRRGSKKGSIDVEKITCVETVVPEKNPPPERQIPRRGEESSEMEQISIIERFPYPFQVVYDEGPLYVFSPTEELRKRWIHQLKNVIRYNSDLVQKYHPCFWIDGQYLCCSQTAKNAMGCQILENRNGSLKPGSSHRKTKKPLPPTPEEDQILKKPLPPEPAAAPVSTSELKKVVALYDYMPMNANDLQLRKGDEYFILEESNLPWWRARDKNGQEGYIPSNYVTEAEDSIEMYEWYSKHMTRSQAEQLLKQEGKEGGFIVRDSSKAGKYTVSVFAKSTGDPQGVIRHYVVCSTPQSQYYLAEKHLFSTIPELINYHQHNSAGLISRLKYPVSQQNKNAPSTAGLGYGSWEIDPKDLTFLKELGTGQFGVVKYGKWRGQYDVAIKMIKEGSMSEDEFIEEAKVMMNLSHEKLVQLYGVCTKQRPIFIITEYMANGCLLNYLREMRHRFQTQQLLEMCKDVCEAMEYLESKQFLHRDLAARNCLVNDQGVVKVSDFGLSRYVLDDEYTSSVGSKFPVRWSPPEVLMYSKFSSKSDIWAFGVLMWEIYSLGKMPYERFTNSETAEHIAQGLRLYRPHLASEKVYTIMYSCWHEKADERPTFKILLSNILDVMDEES", "experiment": "Inhibition of recombinant human full-length N-terminal His6-tagged BTK expressed in baculovirus infected Sf21insect cells using poly (4:1 Glu, Tyr) as substrate measured after 1 hr by ELISA"}, "[3]": {"target": "T1, Tyrosine-protein kinase BTK", "experiment": "Inhibition of anti-IgM-stimulated BTK activation in human Ramos cells assessed as reduction in PLCgamma2 phosphorylation at Y759 residue at 5 nM preincubated for 1.5 hrs followed by anti-IgM stimulation and measured after 15 mins by Western blot analysis", "type": "cell-based", "procedure,_shortened": "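Ramos cells were serum-starved 2 h and treated with compound for 1.5 h. They were then stimulated with anti-IgM (2.5 μg mL–1) for 15 min. Cells were lysed by boiling 30 min in Tris-HCl pH 6.8/DTT/SDS buffer and analysed by western blot. Blots were probed for BTK, p-BTK (Tyr223), PLCγ2 and p-PLCγ2, with β-actin or α-tubulin as loading controls.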"}, "[4]": {"target": "Epidermal growth factor receptor (Homo sapiens) (UniProt P00533)", "sequence (P00533 whole entry)": "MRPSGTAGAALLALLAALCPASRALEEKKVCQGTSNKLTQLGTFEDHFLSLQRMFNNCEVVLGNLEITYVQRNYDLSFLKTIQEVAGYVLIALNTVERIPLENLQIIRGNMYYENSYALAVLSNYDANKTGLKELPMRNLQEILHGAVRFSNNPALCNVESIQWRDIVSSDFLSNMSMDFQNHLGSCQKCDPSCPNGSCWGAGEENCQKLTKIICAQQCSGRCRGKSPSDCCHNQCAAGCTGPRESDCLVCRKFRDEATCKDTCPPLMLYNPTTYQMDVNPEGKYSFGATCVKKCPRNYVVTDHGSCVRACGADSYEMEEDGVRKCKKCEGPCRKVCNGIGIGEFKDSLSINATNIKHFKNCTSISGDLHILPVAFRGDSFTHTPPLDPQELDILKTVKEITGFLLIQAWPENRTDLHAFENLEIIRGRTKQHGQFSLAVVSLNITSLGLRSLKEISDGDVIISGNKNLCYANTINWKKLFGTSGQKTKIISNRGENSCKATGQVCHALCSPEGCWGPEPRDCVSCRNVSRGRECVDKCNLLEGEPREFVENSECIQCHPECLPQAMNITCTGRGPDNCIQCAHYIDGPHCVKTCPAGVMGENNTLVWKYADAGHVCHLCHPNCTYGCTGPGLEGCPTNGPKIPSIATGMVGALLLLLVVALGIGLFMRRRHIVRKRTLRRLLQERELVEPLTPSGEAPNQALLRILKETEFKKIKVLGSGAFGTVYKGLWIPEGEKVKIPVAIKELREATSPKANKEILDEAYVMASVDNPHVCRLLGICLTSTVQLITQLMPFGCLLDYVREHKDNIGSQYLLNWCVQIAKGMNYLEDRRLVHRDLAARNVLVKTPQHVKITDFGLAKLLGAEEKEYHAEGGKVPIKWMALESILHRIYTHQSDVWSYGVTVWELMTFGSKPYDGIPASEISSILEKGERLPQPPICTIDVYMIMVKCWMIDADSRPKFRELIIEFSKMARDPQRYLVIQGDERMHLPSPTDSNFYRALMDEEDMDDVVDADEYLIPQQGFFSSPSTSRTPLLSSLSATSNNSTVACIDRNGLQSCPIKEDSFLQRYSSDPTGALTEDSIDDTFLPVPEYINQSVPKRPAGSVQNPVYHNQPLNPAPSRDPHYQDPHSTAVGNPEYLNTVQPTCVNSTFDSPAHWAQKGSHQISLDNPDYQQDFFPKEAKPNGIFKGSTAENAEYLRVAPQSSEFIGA", "experiment": "Inhibition of EGFR (unknown origin) at 100 nM using poly (4:1 Glu, Tyr) as substrate measured after 1 hr by ELISA", "procedure,_shortened": "(§1)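 ELISA kinase assay. Poly(Glu,Tyr)4:1 substrate was precoated at 20 μg mL–1. Active kinase was incubated with compound in 50 mM HEPES pH 7.4, 20 mM MgCl2, 0.1 mM MnCl2, 0.2 mM Na3VO4, 1 mM DTT and 5 μM ATP at 37 °C for 1 h. Phosphotyrosine was detected with anti-phosphotyrosine PY99 and an HRP secondary antibody, developed with OPD, and absorbance was read at 492 nm.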"}, "[5]": {"target": "Receptor tyrosine-protein kinase erbB-4 (Homo sapiens) (UniProt Q15303)", "sequence (Q15303 whole entry)": "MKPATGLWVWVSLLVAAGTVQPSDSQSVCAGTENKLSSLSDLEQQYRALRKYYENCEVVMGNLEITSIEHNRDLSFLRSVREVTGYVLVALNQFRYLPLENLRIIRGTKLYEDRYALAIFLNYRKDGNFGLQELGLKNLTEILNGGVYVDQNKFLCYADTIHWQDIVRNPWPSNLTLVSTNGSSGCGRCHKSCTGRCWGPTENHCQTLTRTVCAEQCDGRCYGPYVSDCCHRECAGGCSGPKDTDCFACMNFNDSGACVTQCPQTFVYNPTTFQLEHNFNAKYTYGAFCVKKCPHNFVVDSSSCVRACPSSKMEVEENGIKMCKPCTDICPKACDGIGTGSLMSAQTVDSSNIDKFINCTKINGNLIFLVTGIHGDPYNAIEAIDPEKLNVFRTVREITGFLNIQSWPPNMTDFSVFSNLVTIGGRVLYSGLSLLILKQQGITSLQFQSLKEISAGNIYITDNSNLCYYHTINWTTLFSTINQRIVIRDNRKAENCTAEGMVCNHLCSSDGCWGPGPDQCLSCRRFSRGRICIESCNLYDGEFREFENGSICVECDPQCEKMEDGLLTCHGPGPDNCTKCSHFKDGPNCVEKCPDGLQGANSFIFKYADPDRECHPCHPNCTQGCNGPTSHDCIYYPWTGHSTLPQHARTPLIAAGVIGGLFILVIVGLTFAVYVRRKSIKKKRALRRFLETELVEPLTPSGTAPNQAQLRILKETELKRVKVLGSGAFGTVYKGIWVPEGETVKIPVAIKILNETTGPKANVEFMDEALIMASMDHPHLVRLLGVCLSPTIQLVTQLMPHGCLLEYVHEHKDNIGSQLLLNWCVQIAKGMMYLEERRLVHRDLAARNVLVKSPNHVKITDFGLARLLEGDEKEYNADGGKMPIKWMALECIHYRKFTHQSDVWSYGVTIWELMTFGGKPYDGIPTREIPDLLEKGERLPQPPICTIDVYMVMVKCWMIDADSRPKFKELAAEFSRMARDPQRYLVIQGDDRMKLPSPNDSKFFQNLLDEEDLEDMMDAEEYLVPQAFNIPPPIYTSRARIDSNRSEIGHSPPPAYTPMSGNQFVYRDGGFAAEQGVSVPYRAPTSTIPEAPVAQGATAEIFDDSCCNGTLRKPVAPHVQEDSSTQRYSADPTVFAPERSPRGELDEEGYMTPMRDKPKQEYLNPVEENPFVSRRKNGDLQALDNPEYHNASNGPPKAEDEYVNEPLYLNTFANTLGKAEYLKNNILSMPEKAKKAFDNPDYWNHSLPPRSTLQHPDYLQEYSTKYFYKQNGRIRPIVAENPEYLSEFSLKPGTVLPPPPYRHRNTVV", "experiment": "Inhibition of ErbB4 (unknown origin) at 100 nM using poly (4:1 Glu, Tyr) as substrate measured after 1 hr by ELISA", "procedure,_shortened": "as §1"}, "[6]": {"target": "Receptor tyrosine-protein kinase erbB-2 (Homo sapiens) (UniProt P04626)", "sequence (P04626 whole entry)": "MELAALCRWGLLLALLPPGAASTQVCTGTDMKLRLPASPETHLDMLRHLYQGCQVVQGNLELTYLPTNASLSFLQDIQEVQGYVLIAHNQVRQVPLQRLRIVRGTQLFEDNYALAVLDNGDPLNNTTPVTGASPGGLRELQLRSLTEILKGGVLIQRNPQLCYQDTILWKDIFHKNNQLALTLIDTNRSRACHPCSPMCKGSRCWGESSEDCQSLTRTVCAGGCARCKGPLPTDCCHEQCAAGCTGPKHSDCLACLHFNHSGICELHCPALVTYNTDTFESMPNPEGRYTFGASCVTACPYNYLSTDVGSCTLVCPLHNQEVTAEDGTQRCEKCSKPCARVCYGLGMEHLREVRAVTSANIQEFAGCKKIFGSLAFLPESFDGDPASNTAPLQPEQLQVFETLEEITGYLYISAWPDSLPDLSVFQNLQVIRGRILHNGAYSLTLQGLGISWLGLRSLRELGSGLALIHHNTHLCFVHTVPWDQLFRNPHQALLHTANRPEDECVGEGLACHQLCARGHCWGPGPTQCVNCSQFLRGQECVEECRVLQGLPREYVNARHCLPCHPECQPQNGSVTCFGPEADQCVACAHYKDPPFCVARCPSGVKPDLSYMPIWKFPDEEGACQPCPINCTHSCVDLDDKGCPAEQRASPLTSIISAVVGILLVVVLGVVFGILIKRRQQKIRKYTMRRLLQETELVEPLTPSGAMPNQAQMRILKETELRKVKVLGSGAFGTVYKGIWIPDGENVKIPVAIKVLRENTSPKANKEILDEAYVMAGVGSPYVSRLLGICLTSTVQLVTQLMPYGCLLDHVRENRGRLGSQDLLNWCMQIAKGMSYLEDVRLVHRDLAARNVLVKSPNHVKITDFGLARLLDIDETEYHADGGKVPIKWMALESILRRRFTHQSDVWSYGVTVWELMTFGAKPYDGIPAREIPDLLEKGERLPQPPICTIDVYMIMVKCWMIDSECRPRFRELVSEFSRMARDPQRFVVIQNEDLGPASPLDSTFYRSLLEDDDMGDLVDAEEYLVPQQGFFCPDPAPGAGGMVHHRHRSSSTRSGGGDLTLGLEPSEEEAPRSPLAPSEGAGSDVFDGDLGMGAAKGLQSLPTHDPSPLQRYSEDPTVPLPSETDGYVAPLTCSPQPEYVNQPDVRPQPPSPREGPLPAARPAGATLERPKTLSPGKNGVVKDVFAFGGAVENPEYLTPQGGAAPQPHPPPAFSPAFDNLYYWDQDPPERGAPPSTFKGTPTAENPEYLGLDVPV", "experiment": "Inhibition of ErbB2 (unknown origin) at 100 nM using poly (4:1 Glu, Tyr) as substrate measured after 1 hr by ELISA relative to control", "procedure,_shortened": "as §1"}, "[7]": {"target": "T2, Tyrosine-protein kinase ITK/TSK (Homo sapiens) (UniProt Q08881)", "T2 sequence (whole entry)": "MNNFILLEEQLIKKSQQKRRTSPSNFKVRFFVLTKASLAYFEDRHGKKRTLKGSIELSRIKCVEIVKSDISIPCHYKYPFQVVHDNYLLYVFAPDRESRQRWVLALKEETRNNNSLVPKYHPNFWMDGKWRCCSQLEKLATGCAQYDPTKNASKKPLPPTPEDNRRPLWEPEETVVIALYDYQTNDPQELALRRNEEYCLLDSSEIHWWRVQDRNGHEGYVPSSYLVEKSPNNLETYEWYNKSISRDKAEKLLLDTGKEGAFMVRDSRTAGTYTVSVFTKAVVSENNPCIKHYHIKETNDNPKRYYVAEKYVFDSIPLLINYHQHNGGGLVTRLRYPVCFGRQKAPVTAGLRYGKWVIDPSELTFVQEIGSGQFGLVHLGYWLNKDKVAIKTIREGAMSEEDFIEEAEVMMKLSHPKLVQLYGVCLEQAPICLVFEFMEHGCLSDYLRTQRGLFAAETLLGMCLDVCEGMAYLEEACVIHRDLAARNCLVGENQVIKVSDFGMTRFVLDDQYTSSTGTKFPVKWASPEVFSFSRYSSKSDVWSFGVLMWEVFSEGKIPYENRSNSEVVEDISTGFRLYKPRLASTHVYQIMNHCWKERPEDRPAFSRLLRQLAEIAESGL", "experiment": "Inhibition of ITK (unknown origin) at 100 nM using poly (4:1 Glu, Tyr) as substrate measured after 1 hr by ELISA relative to control", "procedure,_shortened": "as §1"}, "[8]": {"target": "Proto-oncogene tyrosine-protein kinase receptor Ret (Homo sapiens) (UniProt P07949)", "experiment": "Inhibition of RET (unknown origin) at 100 nM using poly (4:1 Glu, Tyr) as substrate measured after 1 hr by ELISA relative to control", "procedure,_shortened": "as §1"}, "[9]": {"target": "T1, Tyrosine-protein kinase BTK", "experiment": "Inhibition of anti-IgM-induced BTK phosphorylation at Y223 residue in human Ramos cells at 5 nM preincubated for 1.5 hrs followed by anti-IgM stimulation and measured after 15 mins by Western blot analysis"}, "[10]": {"organism": "Homo sapiens", "experiment": "Selectivity ratio of IC50 for EGFR (unknown origin) to IC50 for recombinant human full-length N-terminal His6-tagged BTK expressed in baculovirus infected Sf21insect cells"}},
  "note": "Activity calls are given as the source filed them. The calls are words filed in the database; no cut-off is given here.",
  "data": [
    {"smiles": "C=CC(=O)N1CCC[C@@H](n2nc(-c3ccc(Oc4ccccc4)cc3)c3c(N)ncnc32)C1", "note": "[IBRUTINIB]", "values": [
      {"measurement": "IC50", "setting": "[1]", "value": 6180, "unit": "nM"}
    ]},
    {"smiles": "C=CC(=O)Nc1cccc(-n2c(=O)c(=O)n(C(C)C)c3cnc(Nc4ccc(N5CCN(C)CC5)c(C)c4)nc32)c1", "values": [
      {"measurement": "IC50", "setting": "[2]", "value": 1.9, "unit": "nM"},
      {"measurement": "IC50", "setting": "[1]", "value": 9370, "unit": "nM"},
      {"measurement": "inhibition", "setting": "[3]", "value": "Active"},
      {"measurement": "inhibition", "setting": "[4]", "value": "Active"},
      {"measurement": "inhibition", "setting": "[5]", "value": "Active"},
      {"measurement": "inhibition", "setting": "[6]", "value": "< 35", "unit": "%"},
      {"measurement": "inhibition", "setting": "[7]", "value": "< 35", "unit": "%"},
      {"measurement": "inhibition", "setting": "[8]", "value": "> 70", "unit": "%"},
      {"measurement": "inhibition", "setting": "[9]", "value": "Active"}
    ]},
    {"smiles": "C=CC(=O)Nc1cccc(-n2c(=O)c(=O)[nH]c3cnc(Nc4ccc(N5CCN(C)CC5)cc4OC)nc32)c1", "values": [
      {"measurement": "IC50", "setting": "[2]", "value": 5.4, "unit": "nM"},
      {"measurement": "IC50", "setting": "[1]", "value": "> 100000", "unit": "nM"},
      {"measurement": "inhibition", "setting": "[3]", "value": "inactive"},
      {"measurement": "inhibition", "setting": "[9]", "value": "inactive"}
    ]},
    {"smiles": "C=CC(=O)Nc1cccc(-n2c(=O)c(=O)n(C(C)C)c3cnc(Nc4ccc(N5CCC(N6CCN(C)CC6)CC5)cc4OC)nc32)c1", "values": [
      {"measurement": "IC50", "setting": "[2]", "value": 12.8, "unit": "nM"}
    ]},
    {"smiles": "C=CC(=O)Nc1cccc(-n2c(=O)c(=O)n(C(C)C)c3cnc(Nc4ccc(N(C)CCN(C)C)cc4OC)nc32)c1", "values": [
      {"measurement": "IC50", "setting": "[2]", "value": 20.8, "unit": "nM"}
    ]},
    {"smiles": "C=CC(=O)Nc1cccc(-n2c(=O)c(=O)n(C(C)C)c3cnc(Nc4ccc(N5CCN(C)CC5)cc4OC)nc32)c1", "values": [
      {"measurement": "IC50", "setting": "[2]", "value": 47.4, "unit": "nM"},
      {"measurement": "inhibition", "setting": "[4]", "value": "Active"},
      {"measurement": "inhibition", "setting": "[5]", "value": "Active"},
      {"measurement": "inhibition", "setting": "[6]", "value": "< 35", "unit": "%"},
      {"measurement": "inhibition", "setting": "[7]", "value": "< 35", "unit": "%"},
      {"measurement": "Ratio IC50", "setting": "[10]", "value": 23}
    ]},
    {"smiles": "C=CC(=O)Nc1cccc(-n2c(=O)c(=O)n(C)c3cnc(Nc4ccc(N5CCN(C)CC5)cc4OC)nc32)c1", "values": [
      {"measurement": "IC50", "setting": "[2]", "value": 237, "unit": "nM"}
    ]},
    {"smiles": "C=CC(=O)Nc1cccc(-n2c(=O)c(=O)n(C(C)C)c3cnc(Nc4ccc(N5CCN(C)CC5)c(OC)c4)nc32)c1", "values": [
      {"measurement": "IC50", "setting": "[2]", "value": 2.4, "unit": "nM"},
      {"measurement": "IC50", "setting": "[1]", "value": 10100, "unit": "nM"},
      {"measurement": "inhibition", "setting": "[3]", "value": "Active"},
      {"measurement": "inhibition", "setting": "[4]", "value": "Active"},
      {"measurement": "inhibition", "setting": "[5]", "value": "Active"},
      {"measurement": "inhibition", "setting": "[6]", "value": "< 35", "unit": "%"},
      {"measurement": "inhibition", "setting": "[7]", "value": "< 35", "unit": "%"},
      {"measurement": "inhibition", "setting": "[8]", "value": "> 70", "unit": "%"},
      {"measurement": "inhibition", "setting": "[9]", "value": "Active"}
    ]},
    {"smiles": "C=CC(=O)Nc1cccc(-n2c(=O)c(=O)n(CC)c3cnc(Nc4ccc(N5CCN(C)CC5)cc4OC)nc32)c1", "values": [
      {"measurement": "IC50", "setting": "[2]", "value": 17.2, "unit": "nM"}
    ]},
    {"smiles": "C=CC(=O)Nc1cccc(-n2c(=O)c(=O)n(CCC)c3cnc(Nc4ccc(N5CCN(C)CC5)cc4OC)nc32)c1", "values": [
      {"measurement": "IC50", "setting": "[2]", "value": 21.8, "unit": "nM"}
    ]},
    {"smiles": "C=CC(=O)Nc1cccc(-n2c(=O)c(=O)n(C(C)C)c3cnc(Nc4ccc(OCCN(C)C)cc4OC)nc32)c1", "values": [
      {"measurement": "IC50", "setting": "[2]", "value": 31.9, "unit": "nM"}
    ]}
  ]
}
